# Measurements from PubChem BioAssay AID623964 (The Scripps Research Institute Molecular Screening Center, 2012).
# Calls of active or inactive are those of the source.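 Rule for the calls: active = compounds slowing the HCV NS3-NS4A protease by half at 50 µM or lower, per IC50; inactive = the rest.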
# Molecular target: Hepatitis C virus NS3-NS4A protease (single-chain scNS3-4A)
# Assay: inhibitors of HCV NS3-NS4A protease, late-stage follow-up, selectivity assay for HCV NS3 helicase inhibitor project, biochemical, FRET peptide fluorescence, powder samples (AID 623964)
# Details: scNS3-4A protease, FRET peptide cleavage fluorescence
# In short: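 System: single-chain HCV NS3-NS4A protease (scNS3-4A); Input: 10 nM scNS3-4A protease enzyme; Reagent: quenched FRET peptide substrate, 5-FAM donor with QXL 520 quencher; Detection: 5-FAM fluorescence recovery; Evaluation: IC50 from Hill-equation fit of initial velocities; Benchmarks: DMSO-only reference velocity.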
row,SMILES,IC50
1,CN1CCN(Cc2cc(CN3CCN(C)CC3)c(O)c(=O)c(CN3CCN(C)CC3)c2)CC1,> 100 µM (inactive)
2,Cc1cc(C(O)(c2ccc(Nc3ccccc3)cc2)c2ccc(Nc3ccc(S(=O)(=O)O)cc3)cc2)ccc1N (stereo not drawn),inactive
3,Cc1ccc2nc(-c3ccc4nc(-c5ccc(NC(=O)Nc6ccccc6)cc5)sc4c3)sc2c1S(=O)(=O)O,> 100 µM (inactive)
4,Cc1ccc2nc(-c3ccc4nc(-c5ccc(NC(=O)c6ccc7nc(-c8ccc(N)cc8)sc7c6)cc5)sc4c3)sc2c1S(=O)(=O)O,7 µM
5,Cc1ccc2nc(-c3ccc4nc(-c5ccc6nc(-c7ccc8nc(-c9ccc(N)cc9)sc8c7)sc6c5)sc4c3)sc2c1S(=O)(=O)O,2 µM
6,Cc1ccc2nc(-c3ccc(NC(=O)c4ccc(NC(=O)Nc5ccccc5)cc4)cc3)sc2c1S(=O)(=O)O,> 100 µM (inactive)
7,Cc1ccc2nc(-c3ccc4nc(-c5ccc(NC(=O)Nc6ccc(Cl)cc6)cc5)sc4c3)sc2c1S(=O)(=O)O,13 µM
8,Cc1ccc2nc(-c3ccc4nc(-c5ccc(NC(=O)c6cc(C(F)(F)F)cc(C(F)(F)F)c6)cc5)sc4c3)sc2c1S(=O)(=O)O,23 µM
9,Cc1ccc2nc(-c3ccc4nc(-c5ccc(NC(=O)c6cc(C(F)(F)F)ccc6F)cc5)sc4c3)sc2c1S(=O)(=O)O,inactive
10,O=C(CCCCCCC(=O)Nc1ccc(-c2nc3ccccc3[nH]2)cc1)Nc1ccc(-c2nc3ccccc3[nH]2)cc1,47 µM

# Results, then the compound that gave them:
row,IC50,SMILES
1,39 µM,Cc1ccc2nc(-c3ccc4nc(-c5ccc(NC(=O)c6ccc(N)cc6)cc5)sc4c3)sc2c1S(=O)(=O)O
2,> 100 µM (inactive),COc1ccc(NC(=O)Nc2ccc(-c3nc4ccc(-c5nc6ccc(C)c(S(=O)(=O)O)c6s5)cc4s3)cc2)cc1
3,inactive,Cc1ccc2nc(-c3ccc4nc(-c5ccc(NC(=O)c6ccc(C(C)(C)C)cc6)cc5)sc4c3)sc2c1S(=O)(=O)O
4,inactive,COc1ccc(C(=O)Nc2ccc(-c3nc4ccc(-c5nc6ccc(C)c(S(=O)(=O)O)c6s5)cc4s3)cc2)cc1
5,13 µM,Cc1ccc2nc(-c3ccc4nc(-c5ccc(NC(=O)c6ccc(Cl)c(Cl)c6)cc5)sc4c3)sc2c1S(=O)(=O)O
6,> 100 µM (inactive),COC(=O)c1ccc(C(=O)Nc2ccc(-c3nc4ccc(-c5nc6ccc(C)c(S(=O)(=O)O)c6s5)cc4s3)cc2)cc1
7,inactive,COc1cccc2c(=O)c3cc(Cl)cc(C(=O)Nc4cc(Cl)ccn4)c3[nH]c12
8,inactive,Cc1ccc2nc(-c3ccc4nc(-c5ccc(NC(=O)c6ccc(F)cc6)cc5)sc4c3)sc2c1S(=O)(=O)O
9,5 µM,Cc1ccc2nc(-c3ccc4nc(-c5ccc(NC(=O)c6ccc(C(F)(F)F)cc6)cc5)sc4c3)sc2c1S(=O)(=O)O
10,> 100 µM (inactive),CCOc1ccc2c(NNC(=O)c3cnccn3)c3c(nc2c1)CCCC3
11,> 100 µM (inactive),Cc1ccc2nc(-c3ccc4nc(-c5ccc(NC(=O)c6ccc7ccccc7c6)cc5)sc4c3)sc2c1S(=O)(=O)O
12,> 100 µM (inactive),Cc1ccc2nc(-c3ccc4nc(-c5ccc(NC(=O)c6cccc(Cl)c6)cc5)sc4c3)sc2c1S(=O)(=O)O
13,6 µM,Cc1ccc2nc(-c3ccc4nc(-c5ccc(NC(=O)c6ccc(Br)cc6)cc5)sc4c3)sc2c1S(=O)(=O)O
